# Laboratory results: PMC11003496 (Journal of Enzyme Inhibition and Medicinal Chemistry, 2023)
# Read-outs that look alike come from different tables or passages of the source.
# Key:
# COX-1 = target: T1, COX-1 (Ovis aries, UniProt P05979); experiment: In vitro COX-1 inhibition; type: biochemical
# T1 sequence (P05979 25-600): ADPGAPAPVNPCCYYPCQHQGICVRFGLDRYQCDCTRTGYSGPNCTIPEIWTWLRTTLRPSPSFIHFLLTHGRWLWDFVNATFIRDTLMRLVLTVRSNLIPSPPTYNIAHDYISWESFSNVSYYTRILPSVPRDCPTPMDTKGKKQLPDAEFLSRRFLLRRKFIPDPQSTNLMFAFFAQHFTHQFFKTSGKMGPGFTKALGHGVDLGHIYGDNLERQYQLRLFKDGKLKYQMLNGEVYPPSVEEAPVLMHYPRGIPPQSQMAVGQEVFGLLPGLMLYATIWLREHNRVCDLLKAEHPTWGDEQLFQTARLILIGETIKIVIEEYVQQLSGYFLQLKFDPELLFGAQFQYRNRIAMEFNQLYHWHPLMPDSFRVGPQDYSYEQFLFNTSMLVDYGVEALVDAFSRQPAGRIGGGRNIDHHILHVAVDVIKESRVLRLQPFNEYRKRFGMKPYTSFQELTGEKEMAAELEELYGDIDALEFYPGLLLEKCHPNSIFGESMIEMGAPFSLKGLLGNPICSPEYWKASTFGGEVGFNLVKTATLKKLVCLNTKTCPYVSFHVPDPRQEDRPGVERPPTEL
# COX-2 = target: T2, COX-2 (Homo sapiens, UniProt P35354); experiment: biochemical; settings: for COX-2 S.I.: in vitro COX-2 selectivity index, IC50 (COX-1)/IC50 (COX-2)
# T2 sequence (P35354 18-604): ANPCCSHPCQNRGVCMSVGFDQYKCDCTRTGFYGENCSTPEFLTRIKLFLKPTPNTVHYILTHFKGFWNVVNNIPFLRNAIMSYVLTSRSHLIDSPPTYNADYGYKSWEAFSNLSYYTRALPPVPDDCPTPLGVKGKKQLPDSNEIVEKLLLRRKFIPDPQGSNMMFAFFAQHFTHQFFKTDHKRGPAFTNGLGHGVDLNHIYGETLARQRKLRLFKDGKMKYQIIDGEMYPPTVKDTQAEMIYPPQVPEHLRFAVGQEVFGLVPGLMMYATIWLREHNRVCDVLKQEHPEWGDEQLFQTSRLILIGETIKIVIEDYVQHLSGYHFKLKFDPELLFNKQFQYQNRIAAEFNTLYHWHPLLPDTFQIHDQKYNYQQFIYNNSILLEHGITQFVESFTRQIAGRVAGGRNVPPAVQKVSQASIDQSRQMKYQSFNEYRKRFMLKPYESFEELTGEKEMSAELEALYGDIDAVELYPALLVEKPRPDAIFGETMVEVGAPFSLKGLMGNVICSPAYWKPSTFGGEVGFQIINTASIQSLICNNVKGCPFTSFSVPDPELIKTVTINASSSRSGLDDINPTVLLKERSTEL
# [1] = tested on: MCF7 human breast adenocarcinoma cell line; experiment: MTT cell viability assay, MCF-7; type: cell-based; settings: MCF7, 48 h, read-out: MCF-7 IC50
# aromatase (CYP19A) = target: T3, aromatase (CYP19A) (Homo sapiens, UniProt P11511); experiment: Aromatase; type: biochemical
# T3 sequence (P11511 1-503): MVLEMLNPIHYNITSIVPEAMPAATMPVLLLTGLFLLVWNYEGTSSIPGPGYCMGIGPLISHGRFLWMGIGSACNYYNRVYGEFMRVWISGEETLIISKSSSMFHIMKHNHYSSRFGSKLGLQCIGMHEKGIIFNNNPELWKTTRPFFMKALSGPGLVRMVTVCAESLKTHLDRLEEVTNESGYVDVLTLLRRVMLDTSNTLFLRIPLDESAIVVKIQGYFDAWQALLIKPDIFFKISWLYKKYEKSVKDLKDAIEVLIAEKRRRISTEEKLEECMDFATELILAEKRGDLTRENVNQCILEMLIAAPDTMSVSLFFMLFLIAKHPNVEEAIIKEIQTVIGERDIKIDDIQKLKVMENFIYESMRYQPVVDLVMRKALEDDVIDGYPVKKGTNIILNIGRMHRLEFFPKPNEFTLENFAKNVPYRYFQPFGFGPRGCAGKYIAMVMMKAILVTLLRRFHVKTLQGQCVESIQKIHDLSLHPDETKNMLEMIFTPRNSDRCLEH
# [2] = tested on: A549 non-small cell lung cancer; experiment: MTT cell viability assay, A549; type: cell-based; settings: read-out: A549 IC50
# EGFR = EGFR (Homo sapiens, UniProt P00533); experiment: EGFR Kinase Assay Kit; type: biochemical
# Outline: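 Kinase kit assay. Each well held kinase buffer with DTT, ATP, and Poly(Glu:Tyr 4:1) PTK substrate (10 mg/ml stock). Test compound was added, and diluted EGFR enzyme started the reaction. Incubated 40 min at 30 °C, then Kinase-Glo Max reagent for 15 min at room temperature, and luminescence read. Controls were no-inhibitor wells and enzyme-free blanks.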
# breast MCF7 cells = experiment: Cell cycle analysis by flow cytometry; type: cell-based, human; settings: for cell cycle arrest phase: compound at its IC50; for %G0-G1 / %G2-M / %S: compound at its IC50, 24 h
# Outline: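 MCF7 breast cells were exposed to the test compound for 24 h, then rinsed with PBS, centrifuged and fixed in 70% ethanol. After a PBS wash they were suspended in 0.1 mg/mL RNase and stained with propidium iodide. Flow cytometry on a FACS Calibur measured DNA content to give G0/G1, S and G2/M distribution against negative control.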
# MCF7 breast cells = experiment: Apoptosis by Annexin-V-FITC/PI flow cytometry; type: cell-based, human; settings: for Apoptosis Early / Apoptosis Late / Apoptosis Total / Necrosis: compound at its IC50, 24 h; for late apoptosis increase compared to control: control 0.27% (late); for early apoptosis increase compared to control: control 0.41% (early)
# Outline: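 MCF7 breast cells were treated with the test compound for 24 h, then collected and rinsed twice with PBS. They were stained with Annexin-V-FITC plus propidium iodide for 30 min at room temperature in the dark. Analysis on a FACS Calibur flow cytometer gave early apoptotic, late apoptotic and necrotic fractions, compared against untreated control.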
# B-RAF^V600E = B-RAF^V600E (Homo sapiens, UniProt P15056, V600E); experiment: B-RAF^V600E Kinase Assay Kit; type: biochemical
# normal fibroblast F180 = experiment: MTT cell viability assay, F180; type: cell-based; settings: F180, 48 h, read-out: F180 IC50
# [3] = tested on: Hep3b hepatocellular carcinoma cell line; experiment: MTT cell viability assay, HEP-3B; type: cell-based; settings: Homo sapiens, 48 h, read-out: HEP-3B IC50
# HCT116 colorectal cancer = experiment: MTT cell viability assay, HCT-116; type: cell-based; settings: read-out: HCT-116 IC50, 48 h, mean of six values
# EGFR, sequence (P00533 25-1210): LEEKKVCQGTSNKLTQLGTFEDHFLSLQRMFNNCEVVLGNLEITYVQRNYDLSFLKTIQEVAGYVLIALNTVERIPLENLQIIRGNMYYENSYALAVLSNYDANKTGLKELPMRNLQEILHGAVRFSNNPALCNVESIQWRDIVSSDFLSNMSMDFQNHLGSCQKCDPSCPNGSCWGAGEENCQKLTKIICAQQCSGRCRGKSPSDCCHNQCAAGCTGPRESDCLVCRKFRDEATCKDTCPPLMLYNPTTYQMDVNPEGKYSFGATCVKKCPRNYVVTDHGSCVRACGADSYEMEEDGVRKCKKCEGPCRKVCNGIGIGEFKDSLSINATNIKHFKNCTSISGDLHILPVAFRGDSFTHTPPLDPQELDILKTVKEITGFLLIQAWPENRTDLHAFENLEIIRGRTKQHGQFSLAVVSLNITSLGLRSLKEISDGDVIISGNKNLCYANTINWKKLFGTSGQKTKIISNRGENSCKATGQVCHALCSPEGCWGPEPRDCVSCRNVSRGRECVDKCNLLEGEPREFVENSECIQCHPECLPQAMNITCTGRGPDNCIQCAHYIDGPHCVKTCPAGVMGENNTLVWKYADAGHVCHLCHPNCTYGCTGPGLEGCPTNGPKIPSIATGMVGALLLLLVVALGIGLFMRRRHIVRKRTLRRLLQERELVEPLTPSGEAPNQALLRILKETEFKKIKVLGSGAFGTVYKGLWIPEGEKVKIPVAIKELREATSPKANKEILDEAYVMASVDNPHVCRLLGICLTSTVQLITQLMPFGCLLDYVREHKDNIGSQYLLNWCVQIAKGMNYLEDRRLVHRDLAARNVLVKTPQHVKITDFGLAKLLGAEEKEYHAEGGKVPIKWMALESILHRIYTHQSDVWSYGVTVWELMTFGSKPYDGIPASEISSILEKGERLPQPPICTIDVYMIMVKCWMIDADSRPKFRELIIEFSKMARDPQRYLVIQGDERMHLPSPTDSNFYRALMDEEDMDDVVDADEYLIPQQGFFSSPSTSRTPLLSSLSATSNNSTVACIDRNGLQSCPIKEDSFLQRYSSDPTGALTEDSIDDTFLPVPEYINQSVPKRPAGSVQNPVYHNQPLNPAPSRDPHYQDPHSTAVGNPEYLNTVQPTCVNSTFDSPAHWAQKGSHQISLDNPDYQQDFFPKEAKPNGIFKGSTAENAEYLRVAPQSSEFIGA
# B-RAF^V600E, sequence (P15056 whole entry V600E): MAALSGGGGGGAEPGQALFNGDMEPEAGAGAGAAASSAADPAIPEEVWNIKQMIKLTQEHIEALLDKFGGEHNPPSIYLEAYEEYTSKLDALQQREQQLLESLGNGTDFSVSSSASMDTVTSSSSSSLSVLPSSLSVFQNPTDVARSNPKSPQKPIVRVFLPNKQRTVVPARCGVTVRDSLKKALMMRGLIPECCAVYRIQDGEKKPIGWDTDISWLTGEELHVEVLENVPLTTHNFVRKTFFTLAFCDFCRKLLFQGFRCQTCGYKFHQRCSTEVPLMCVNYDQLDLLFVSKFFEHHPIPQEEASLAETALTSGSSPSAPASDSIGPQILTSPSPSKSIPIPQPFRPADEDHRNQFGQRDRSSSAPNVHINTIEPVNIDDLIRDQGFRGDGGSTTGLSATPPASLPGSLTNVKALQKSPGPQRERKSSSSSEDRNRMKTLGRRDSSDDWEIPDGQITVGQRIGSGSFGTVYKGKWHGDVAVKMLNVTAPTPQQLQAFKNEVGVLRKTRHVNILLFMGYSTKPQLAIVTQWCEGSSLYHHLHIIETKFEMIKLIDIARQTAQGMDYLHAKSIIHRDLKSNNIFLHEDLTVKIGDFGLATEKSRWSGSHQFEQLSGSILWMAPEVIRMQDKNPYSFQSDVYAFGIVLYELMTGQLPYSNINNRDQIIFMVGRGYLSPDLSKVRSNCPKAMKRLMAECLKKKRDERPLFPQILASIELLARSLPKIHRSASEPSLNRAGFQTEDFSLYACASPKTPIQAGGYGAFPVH
smiles,measurement,setting,value
"Cc1c(-c2nnc(SC/C(=N/O)c3ccc(Cl)cc3)n2-c2ccccc2)nnn1-c1ccc(S(N)(=O)=O)cc1 [Compound 19d, (E)-4-(4-(5-((2-(4-chlorophenyl)-2-(hydroxyimino)ethyl)thio)-4-phenyl-4H-1,2,4-triazol-3-yl)-5-methyl-1H-1,2,3-triazol-1-yl)benzenesulfonamide]",IC50,COX-1,4.63 ± 0.023 µM
same,IC50,COX-2,0.437 ± 0.037 µM
same,COX-2 S.I.,COX-2,10.59
"COc1ccc(-n2c(SC/C(=N/O)c3ccc(C)cc3)nnc2-c2nnn(-c3ccc(S(N)(=O)=O)cc3)c2C)cc1 [Compound 19h, (E)-4-(4-(5-((2-(hydroxyimino)-2-(p-tolyl)ethyl)thio)-4-(4-methoxyphenyl)-4H-1,2,4-triazol-3-yl)-5-methyl-1H-1,2,3-triazol-1-yl)benzenesulfonamide]",IC50,[1],15 µM
same,IC50,COX-1,8.6 ± 0.027 µM
same,IC50,aromatase (CYP19A),22.7 µM
same,IC50,"[2]; Homo sapiens, A549, 48 h",4 µM
same,IC50,EGFR,0.169 µM
same,cell cycle arrest phase,breast MCF7 cells,cell cycle arrest at G2/M phase
same,%G0-G1,breast MCF7 cells,45.44%
same,%G2-M,breast MCF7 cells,26.39%
same,%S,breast MCF7 cells,28.17%
same,Apoptosis Early,MCF7 breast cells,22.54%
same,Apoptosis Late,MCF7 breast cells,14.91%
same,Apoptosis Total,MCF7 breast cells,42.21
same,Necrosis,MCF7 breast cells,4.76%
same,late apoptosis increase compared to control,MCF7 breast cells,55.22 fold
same,early apoptosis increase compared to control,MCF7 breast cells,54.97 fold
same,IC50,B-RAF^V600E,0.07 µM
same,IC50,COX-2,0.309 ± 0.071 µM
same,COX-2 S.I.,COX-2,27.83
same,IC50,normal fibroblast F180,11.3 µM
"COc1ccc(-n2c(SC/C(=N/O)c3ccccc3)nnc2-c2nnn(-c3ccc(S(N)(=O)=O)cc3)c2C)cc1 [Compound 19g, (E)-4-(4-(5-((2-(hydroxyimino)-2-phenylethyl)thio)-4-(4-methoxyphenyl)-4H-1,2,4-triazol-3-yl)-5-methyl-1H-1,2,3-triazol-1-yl)benzenesulfonamide]",IC50,COX-1,4.76 ± 0.034 µM
same,IC50,COX-2,0.394 ± 0.031 µM
same,COX-2 S.I.,COX-2,12.08
"COC(=O)N[C@@H](C)CNc1nccc(-c2cn(C(C)C)nc2-c2cc(Cl)cc(NS(C)(=O)=O)c2F)n1 [Encorafenib, encorafenib, reference compound]",IC50,EGFR,0.037 µM
"COc1cccc2c1C(=O)c1c(O)c3c(c(O)c1C2=O)C[C@@](O)(C(=O)CO)C[C@@H]3O[C@H]1C[C@H](N)[C@H](O)[C@H](C)O1 [Doxorubicin, doxorubicin, reference compound]",IC50,[1],0.3 µM
same,IC50,normal fibroblast F180,4.28 µM
"Cc1ccc(/C(CSc2nnc(-c3nnn(-c4ccc(S(N)(=O)=O)cc4)c3C)n2-c2ccccc2)=N\O)cc1 [Compound 19b, (E)-4-(4-(5-((2-(hydroxyimino)-2-(p-tolyl)ethyl)thio)-4-phenyl-4H-1,2,4-triazol-3-yl)-5-methyl-1H-1,2,3-triazol-1-yl)benzenesulfonamide]",IC50,COX-1,4.42 ± 0.021 µM
same,IC50,COX-2,0.485 ± 0.048 µM
same,COX-2 S.I.,COX-2,9.11
"Cc1c(-c2nnc(SC/C(=N/O)c3ccccc3)n2-c2ccccc2)nnn1-c1ccc(S(N)(=O)=O)cc1 [Compound 19a, (E)-4-(4-(5-((2-(hydroxyimino)-2-phenylethyl)thio)-4-phenyl-4H-1,2,4-triazol-3-yl)-5-methyl-1H-1,2,3-triazol-1-yl)benzenesulfonamide]",IC50,COX-1,4.84 ± 0.02 µM
same,IC50,COX-2,0.343 ± 0.07 µM
same,COX-2 S.I.,COX-2,14.11
"CNC(=O)c1cc(Oc2ccc(NC(=O)Nc3ccc(Cl)c(C(F)(F)F)c3)cc2)ccn1 [Sorafenib, sorafenib, reference compound]",IC50,[3],3.5 µM
"O=c1[nH]cc(F)c(=O)[nH]1 [Compound 5-F.U., reference compound]",IC50,HCT116 colorectal cancer,4.8 µM
same,IC50,"[2]; MTT, 48 h, mean of six values",6 µM
"COc1ccc(/C(CSc2nnc(-c3nnn(-c4ccc(S(N)(=O)=O)cc4)c3C)n2-c2ccc(OC)cc2)=N\O)cc1 [Compound 19i, (E)-4-(4-(5-((2-(hydroxyimino)-2-(4-methoxyphenyl)ethyl)thio)-4-(4-methoxyphenyl)-4H-1,2,4-triazol-3-yl)-5-methyl-1H-1,2,3-triazol-1-yl)benzenesulfonamide]",IC50,COX-1,4.6 ± 0.048 µM
same,IC50,COX-2,0.363 ± 0.061 µM
same,COX-2 S.I.,COX-2,12.67
"COc1ccc(-n2c(SC/C(=N/O)c3ccc(Cl)cc3)nnc2-c2nnn(-c3ccc(S(N)(=O)=O)cc3)c2C)cc1 [Compound 19j, (E)-4-(4-(5-((2-(4-chlorophenyl)-2-(hydroxyimino)ethyl)thio)-4-(4-methoxyphenyl)-4H-1,2,4-triazol-3-yl)-5-methyl-1H-1,2,3-triazol-1-yl)benzenesulfonamide]",IC50,COX-1,3.43 ± 0.026 µM
same,IC50,COX-2,0.397 ± 0.025 µM
same,COX-2 S.I.,COX-2,8.63
same,IC50,[3],4.5 µM
"COc1ccc(/C(CSc2nnc(-c3nnn(-c4ccc(S(N)(=O)=O)cc4)c3C)n2-c2ccccc2)=N\O)cc1 [Compound 19c, (E)-4-(4-(5-((2-(hydroxyimino)-2-(4-methoxyphenyl)ethyl)thio)-4-phenyl-4H-1,2,4-triazol-3-yl)-5-methyl-1H-1,2,3-triazol-1-yl)benzenesulfonamide]",IC50,[1],14 µM
same,IC50,COX-1,10.7 ± 0.025 µM
same,IC50,aromatase (CYP19A),22.4 µM
same,IC50,"[2]; Homo sapiens, A549, 48 h",4.5 µM
same,IC50,EGFR,0.112 µM
same,cell cycle arrest phase,breast MCF7 cells,cell cycle arrest at G2/M phase
same,%G0-G1,breast MCF7 cells,37.88%
same,%G2-M,breast MCF7 cells,26.98%
same,%S,breast MCF7 cells,35.14%
same,Apoptosis Early,MCF7 breast cells,21.85%
same,Apoptosis Late,MCF7 breast cells,12.36%
same,Apoptosis Total,MCF7 breast cells,41.55
same,Necrosis,MCF7 breast cells,7.34%
same,late apoptosis increase compared to control,MCF7 breast cells,45.77 fold
same,early apoptosis increase compared to control,MCF7 breast cells,53.29 fold
same,IC50,B-RAF^V600E,0.09 µM
same,IC50,COX-2,0.309 ± 0.041 µM
same,COX-2 S.I.,COX-2,34.62
same,IC50,[3],4.5 to 14 µM
same,IC50,normal fibroblast F180,15.4 µM
